In ChEMBL document CHEMBL1137539, “Synthesis and in vitro evaluation of 5-arylidene-3-hydroxyalkyl-2-phenylimino-4-thiazolidinones with antidegenerative activity on human chondrocyte cultures” (Bioorg Med Chem, 2007):
Calls of active or inactive are those of the source. The rule behind the calls is not given here.

Legend:
Homo sapiens [1] = species on record: Homo sapiens; test: Inhibition of IL1-beta induced nitrite production in human articular chondrocytes at 50 ug/ml after 120 hrs; assay type: functional, cell-based
[2] = Inhibition of IL1-beta induced PGE2 production in human articular chondrocytes at 100 ug/ml; assay type: functional
In short: (§1)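 Human articular chondrocytes came from cartilage taken at femoral neck fracture surgery and were isolated by enzymatic digestion. After 24 h in culture they were exposed to compound (10, 50, 100 µg/mL) with IL-1β (10 ng/mL). Supernatant was collected at 120 h and PGE2 was quantified by enzyme immunoassay (detection limit 1 pg/mL). Values are means with SEM.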

Homo sapiens [3] = species on record: Homo sapiens; test: Inhibition of IL1-beta induced nitrite production in human articular chondrocytes at 10 ug/ml after 120 hrs; assay type: functional, cell-based
Homo sapiens [4] = species on record: Homo sapiens; test: Inhibition of IL1-beta induced nitrite production in human articular chondrocytes at 100 ug/ml after 120 hrs; assay type: functional, cell-based
[5] = Toxicity in human articular chondrocytes assessed as reduction of tetrazolium salt metabolism after 120 hrs by MTT assay; assay type: cell-based
In short: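 Enzymatically isolated human articular chondrocytes were treated with compound (10, 50, 100 µg/mL) plus IL-1β (10 ng/mL). Viability was measured at 120 h by MTT cleavage by mitochondrial dehydrogenases and read as absorbance, mean with SEM.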

Homo sapiens [6] = species on record: Homo sapiens; test: Inhibition of IL1-beta induced glycosaminoglycans depletion in human articular chondrocytes 10 ug/ml to 100 ug/ml; assay type: functional, cell-based
In short: (§2)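 Cartilage from femoral neck fracture patients was digested enzymatically to give chondrocytes. After 24 h the cells received compound at 10, 50 and 100 µg/mL together with IL-1β at 10 ng/mL. Total GAGs released into the medium were measured at 120 h and expressed as µg/mL, mean with SEM.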

Homo sapiens [7] = species on record: Homo sapiens; test: Inhibition of IL1-beta induced PGE2 production in human articular chondrocytes at 10 ug/ml to 100 ug/ml; assay type: functional, cell-based; in short: as §1
Homo sapiens [8] = species on record: Homo sapiens; test: Inhibition of IL1-beta induced MMP3 secretion in human articular chondrocytes at 10 ug/ml to 100 ug/ml; assay type: functional, cell-based
In short: (§3)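 Chondrocytes were isolated from human articular cartilage taken at femoral neck fracture surgery, by sequential hyaluronidase, pronase and collagenase digestion, then cultured. After 24 h they were treated with test compound (10, 50 and 100 µg/mL) plus IL-1β (10 ng/mL). Supernatants were collected at 120 h and MMP-3 was measured by ELISA (detection limit 1 ng/mL). Values are means with SEM.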

[9] = Inhibition of IL1-beta induced MMP3 secretion in human articular chondrocytes at 100 ug/ml; assay type: functional; in short: as §3
[10] = Inhibition of IL1-beta induced glycosaminoglycans depletion in human articular chondrocytes at 100 ug/ml; assay type: functional; in short: as §2

| Compound | Activity (Homo sapiens [1]) | Activity [2] [ng/mL] | Activity (Homo sapiens [3]) | Activity (Homo sapiens [4]) | Activity [5] | Activity (Homo sapiens [6]) | Activity (Homo sapiens [7]) | Activity (Homo sapiens [8]) | Activity [9] [ng/mL] | Activity [10] [ng/mL] |
| --- | --- | --- | --- | --- | --- | --- | --- | --- | --- | --- |
| CS(=O)(=O)c1ccc(/C=C2\S/C(=N\c3ccccc3)N(CCCO)C2=O)cc1 | Active | 53.22 | Active | Active | Non-toxic | Active | – | – | – | – |
| COc1cccc(/C=C2\S/C(=N\c3ccccc3)N(CCO)C2=O)c1 | Active | – | Active | Active | Non-toxic | Active | Active | – | – | – |
| CSc1ccc(/C=C2\S/C(=N\c3ccccc3)N(CCCO)C2=O)cc1 | Active | – | Active | Active | Non-toxic | Active | Active | – | – | – |
| COc1cccc(/C=C2\S/C(=N\c3ccccc3)N(CCCO)C2=O)c1 | Active | – | Active | Active | Non-toxic | Active | Active | – | – | – |
| COc1ccc(/C=C2\S/C(=N\c3ccccc3)N(CCO)C2=O)cc1 | Active | – | Active | Active | Non-toxic | Active | Active | – | – | – |
| COc1ccc(/C=C2\S/C(=N\c3ccccc3)N(CCCO)C2=O)cc1 | Active | – | Active | Active | Non-toxic | Active | Active | Active | – | – |
| COc1ccc2c(c1)c(CC(=O)O)c(C)n2C(=O)c1ccc(Cl)cc1 [INDOMETHACIN] | – | – | – | – | – | – | – | – | 62.64 | – |
| CSc1ccc(/C=C2\S/C(=N\c3ccccc3)N(CCO)C2=O)cc1 | Active | – | Active | Active | Non-toxic | – | Active | – | – | 339000 |
| O=C1/C(=C/c2ccc(Cl)cc2)S/C(=N\c2ccccc2)N1CCCO | Active | – | Active | Active | Non-toxic | Active | Active | – | – | – |
| CS(=O)(=O)c1ccc(/C=C2\S/C(=N\c3ccccc3)N(CCO)C2=O)cc1 | Active | – | Active | Active | Non-toxic | Active | Active | – | – | – |
| CCCN1C(=O)/C(=C/c2cccc(OC)c2)S/C1=N\c1ccccc1 | Active | – | Active | Active | – | – | Active | – | – | – |
| O=C1/C(=C/c2ccc(Cl)cc2)S/C(=N\c2ccccc2)N1CCO | Active | – | Active | Active | Non-toxic | Active | Active | – | – | – |
